For assay [1], the system named is A2780. Put plainly: Cytotoxicity against human A2780 cells after 96 hrs by MTT assay. It is filed as functional, cell-based. The following applies: A2780, 96 h. An outline of the steps:
(§1)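 Tested on a human tumour panel of A2780 (ovary), HCT-8 (colon), Bel-7402 (hepatoma), BGC-823 (stomach) and A549 (lung) lines. Camptothecin was the positive control.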
In general terms: Formazan colour is commonly taken as a measure of viable cells.

The test system of assay [2] is Peritoneal macrophage cell. The experiment in a line: (§2) Antiinflammatory activity in C57BL6J mouse peritoneal macrophages assessed as inhibition of LPS-stimulated TNFalpha secretion at 10 uM after 24 hrs by MTT assay. It counts as functional, cell-based.
Assay [3] has as its system HCT-8. Put plainly: Cytotoxicity against human HCT8 cells after 96 hrs by MTT assay. It counts as functional, cell-based. As to conditions: HCT-8, 96 h. An outline of the steps:
as §1

Assay [4] is described as follows: Cytotoxicity against human […] cells after 96 hrs by MTT assay. It is filed as functional, cell-based. In short, it runs like this: as §1
Assay [5] relates to A549. Put plainly: Cytotoxicity against human A549 cells after 96 hrs by MTT assay. It counts as functional, cell-based. The following applies: A549, 96 h. In short, it runs like this: as §1
Assay [6] deals with Bel-7402. Put plainly: Cytotoxicity against human Bel7402 cells after 96 hrs by MTT assay. It is filed as functional, cell-based. As to conditions: Bel-7402, 96 h. An outline of the steps: as §1
Assay [7] deals with T1, Tyrosine-protein phosphatase non-receptor type 1 (Homo sapiens, UniProt P18031).
T1 sequence (P18031 whole entry): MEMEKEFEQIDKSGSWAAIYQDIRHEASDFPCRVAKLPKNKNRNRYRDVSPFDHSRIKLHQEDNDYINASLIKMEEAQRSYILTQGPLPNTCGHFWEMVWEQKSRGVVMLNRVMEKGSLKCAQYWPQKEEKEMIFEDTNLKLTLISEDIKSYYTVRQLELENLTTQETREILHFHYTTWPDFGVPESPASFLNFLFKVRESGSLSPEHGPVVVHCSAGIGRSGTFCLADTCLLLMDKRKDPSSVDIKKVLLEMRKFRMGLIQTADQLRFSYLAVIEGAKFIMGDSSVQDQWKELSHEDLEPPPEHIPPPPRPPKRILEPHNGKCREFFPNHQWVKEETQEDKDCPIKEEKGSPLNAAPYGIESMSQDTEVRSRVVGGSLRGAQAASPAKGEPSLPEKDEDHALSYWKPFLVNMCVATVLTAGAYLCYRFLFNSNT
Put plainly: Inhibition of GST-tagged human recombinant PTP1B assessed as dephosphorylation of para-nitrophenyl phosphate after 10 mins by spectrophotometric analysis.

A short description of assay [8]: as §2. It is filed as functional, cell-based. The following applies: Peritoneal macrophage cell.

Calls of active or inactive are those of the source. No cut-off for these calls is given here.

One may read the IC50 as the point on the concentration scale where inhibition reaches its midpoint. Take `CC(=O)C1=CC[C@@]2(C)[C@@H]3CC=C4[C@@H](C=C(O[C@@H]5O[C@H](CO)[C@@H](O)[C@H](O)[C@H]5O)C(=O)C4(C)C)[C@]3(C)C(=O)C[C@]12C`: the IC50 in assay [1], in assay [3], in assay [4], in assay [5] and in assay [6] was over 10 µM each time. Besides, the outcome in assay [2] was inactive.
`CC1(C)C(=O)C(O[C@@H]2O[C@H](CO)[C@@H](O)[C@H](O)[C@H]2O)=C[C@@H]2C1=CC[C@@H]1[C@@]2(C)C(=O)C[C@]2(C)[C@@H]3[C@@H](C[C@@]12C)O[C@H](C(C)(C)O)CC(=O)[C@]3(C)O`: the IC50 in assay [1] is over 10 µM; in assay [3], over 10 µM; in assay [4], over 10 µM; in assay [5], over 10 µM; in assay [6], over 10 µM; in assay [7] it was 2.81 µM. Further, in assay [2], the outcome was inactive.
As for `CC1(C)C(=O)C(O[C@@H]2O[C@H](CO)[C@@H](O)[C@H](O)[C@H]2O)=C[C@@H]2C1=CC[C@@H]1[C@@]2(C)C(=O)C[C@]2(C)[C@@H]([C@@](C)(O)C(=O)C[C@H]3NC(=O)OC3(C)C)[C@H](O)C[C@@]12C`, the IC50 is over 10 µM in assay [1]; over 10 µM in assay [3]; over 10 µM in assay [4]; over 10 µM in assay [5]; over 10 µM in assay [6]; 4.26 µM in assay [7]. In addition, the result in assay [2] was inactive.
With `CC(=O)OC(C)(C)/C=C/C(=O)[C@](C)(O)[C@H]1[C@H](O)C[C@@]2(C)[C@@H]3CC=C4[C@@H](C=C(O[C@@H]5O[C@H](CO)[C@@H](O)[C@H](O)[C@H]5O)C(=O)C4(C)C)[C@]3(C)C(=O)C[C@]12C`, the IC50 in assay [1] was over 10 µM; in assay [3] it was over 10 µM; in assay [4], 4.98 µM; in assay [5], 3.2 µM; in assay [6], over 10 µM. In addition, the result in assay [2] was inactive.
Take `CC1(C)C(=O)C(O)=C[C@@H]2C1=CC[C@@H]1[C@@]2(C)C(=O)C[C@]2(C)[C@@H]([C@@](C)(O)C(=O)C[C@H](O)C(C)(C)O)[C@H](O)C[C@@]12C`: the IC50 in assay [1], in assay [8], in assay [3], in assay [4], in assay [5] and in assay [6] was over 10 µM each time.
As for `CC1(C)C[C@]2(O)O[C@@H]3C[C@@]4(C)[C@@H]5CC=C6[C@@H](C=C(O[C@@H]7O[C@H](CO)[C@@H](O)[C@H](O)[C@H]7O)C(=O)C6(C)C)[C@]5(C)C(=O)C[C@]4(C)[C@H]3[C@@](C)(O)[C@]2(O)O1`, the IC50 in assay [1] was over 10 µM; in assay [3], over 10 µM; in assay [4], over 10 µM; in assay [5] it was over 10 µM; in assay [6] it was over 10 µM; in assay [7], 8.63 µM. In assay [2], the outcome was inactive.
Regarding `CC(=O)[C@H]1[C@H](O)C[C@@]2(C)[C@@H]3CC=C4[C@@H](C=C(O[C@@H]5O[C@H](CO)[C@@H](O)[C@H](O)[C@H]5O)C(=O)C4(C)C)[C@]3(C)C(=O)C[C@]12C` [KHEKADAENGOSIDE K], the half-maximal inhibitory concentration (IC50) in assay [1], in assay [3], in assay [4], in assay [5] and in assay [6] was over 10 µM throughout. In addition, the outcome in assay [2] was inactive.
Consider `CO[C@@H](CC(=O)[C@](C)(O)[C@H]1[C@H](O)C[C@@]2(C)[C@@H]3CC=C4[C@@H](C=C(O)C(=O)C4(C)C)[C@]3(C)C(=O)C[C@]12C)C(C)(C)O`, for which the IC50 in assay [1], in assay [8], in assay [3], in assay [4], in assay [5] and in assay [6] was over 10 µM in each case.
With `CC1(C)C(=O)C(O[C@@H]2O[C@H](CO)[C@@H](O)[C@H](O)[C@H]2O)=C[C@@H]2C1=CC[C@@H]1[C@@]2(C)C(=O)C[C@]2(C)[C@@H]([C@@](C)(O)C(=O)C[C@@H](O)C(C)(C)O)[C@H](O)C[C@@]12C`, the IC50 in assay [1], in assay [3], in assay [4], in assay [5] and in assay [6] was over 10 µM throughout. For the same compound, the outcome in assay [2] was inactive.
`C[C@H]1[C@H]2[C@@H](C[C@@]3(C)[C@@H]4CC=C5[C@@H](C=C(O[C@@H]6O[C@H](CO)[C@@H](O)[C@H](O)[C@H]6O)C(=O)C5(C)C)[C@]4(C)C(=O)C[C@]23C)O[C@@]2(O)CC(C)(C)O[C@@]12O`: the IC50 in assay [1], in assay [3], in assay [4], in assay [5] and in assay [6] was over 10 µM each time. In assay [2], the result was inactive.
Consider `CC1(C)C(=O)C(O[C@@H]2O[C@H](CO)[C@@H](O)[C@H](O)[C@H]2O)=C[C@@H]2C1=CC[C@@H]1[C@@]2(C)C(=O)C[C@]2(C)[C@@H]([C@@](C)(O)C(=O)C[C@H](O)C(C)(C)O)[C@H](O)C[C@@]12C`, for which the IC50 in assay [1], in assay [3], in assay [4], in assay [5] and in assay [6] was over 10 µM in each case. Further, in assay [2], the outcome was inactive.
For `CC[C@@]1(O)C(=O)OCc2c1cc1n(c2=O)Cc2cc3ccccc3nc2-1` [CAMPTOTHECIN], the IC50 in assay [1], in assay [3], in assay [4], in assay [5] and in assay [6] was 0.26 µM in each case.
For `CO[C@@H](CC(=O)[C@](C)(O)[C@H]1[C@H](O)C[C@@]2(C)[C@@H]3CC=C4[C@@H](C=C(O[C@@H]5O[C@H](CO)[C@@H](O)[C@H](O)[C@H]5O)C(=O)C4(C)C)[C@]3(C)C(=O)C[C@]12C)C(C)(C)O`, the half-maximal inhibitory concentration (IC50) in assay [1], in assay [3], in assay [4], in assay [5] and in assay [6] was over 10 µM throughout. For the same compound, the outcome in assay [2] was inactive.
As to `CC(C)(O)/C=C/C(=O)[C@](C)(O)[C@H]1[C@H](O)C[C@@]2(C)[C@@H]3CC=C4[C@@H](C=C(O[C@@H]5O[C@H](CO)[C@@H](O)[C@H](O)[C@H]5O)C(=O)C4(C)C)[C@]3(C)C(=O)C[C@]12C`, the IC50 in assay [1], in assay [3], in assay [4], in assay [5] and in assay [6] was over 10 µM each time. For the same compound, the outcome in assay [2] was inactive.
With `CC1(C)C(=O)C(O[C@@H]2O[C@H](CO)[C@@H](O)[C@H](O)[C@H]2O)=C[C@@H]2C1=CC[C@@H]1[C@@]2(C)C(=O)C[C@]2(C)[C@@H]([C@@]3(C)OC=CC3=O)[C@H](O)C[C@@]12C`, the IC50 in assay [1], in assay [3], in assay [4], in assay [5] and in assay [6] was over 10 µM throughout. In assay [2], the result was inactive.
`CC1(C)C(=O)C(O)=C[C@@H]2C1=CC[C@@H]1[C@@]2(C)C(=O)C[C@]2(C)[C@@H]([C@@](C)(O)C(=O)C[C@@H](O)C(C)(C)O)[C@H](O)C[C@@]12C`: the IC50 in assay [1], in assay [3], in assay [4], in assay [5] and in assay [6] was over 10 µM each time. Moreover, in assay [2], the result was inactive.

For the origin of these results see ChEMBL document CHEMBL1921699, “Cucurbitane glucosides from the root of Machilus yaoshansis” (J Nat Prod, 2011).
